# Bioassay records (PubChem BioAssay)
# In the library only some 1.3% were active in any assay of this set; here they are far more common.
# RAD52 anneal inh – blocks human RAD52 DNA annealing. recombinant RAD52 DNA annealing, FRET fluorescence. hit rate 0.46% among 360,000. inhibition, % at 18.7 µM;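 active = every replicate showing at least 50% inhibition; inconclusive = mean inhibition at least 50% but not in every replicate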
# MLL AF4-AF9 inh – MLL-AF4/AF9 protein interaction inhibition | hit rate 0.47% among 350,000 | AlphaScreen, biotin-AF4 peptide binding to FLAG-AF9 | inhibition, % at 10 µM | P42568 | AID 651704;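 active = every replicate reaching a set inhibition limit, whatever the replicate mean, cut at about 25% in these data; inconclusive = mean inhibition reaches that limit but some replicates miss it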;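 also: 0% = plate neutral control median and 100% = total signal loss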
# Target sequence (P42568 whole entry, looked up): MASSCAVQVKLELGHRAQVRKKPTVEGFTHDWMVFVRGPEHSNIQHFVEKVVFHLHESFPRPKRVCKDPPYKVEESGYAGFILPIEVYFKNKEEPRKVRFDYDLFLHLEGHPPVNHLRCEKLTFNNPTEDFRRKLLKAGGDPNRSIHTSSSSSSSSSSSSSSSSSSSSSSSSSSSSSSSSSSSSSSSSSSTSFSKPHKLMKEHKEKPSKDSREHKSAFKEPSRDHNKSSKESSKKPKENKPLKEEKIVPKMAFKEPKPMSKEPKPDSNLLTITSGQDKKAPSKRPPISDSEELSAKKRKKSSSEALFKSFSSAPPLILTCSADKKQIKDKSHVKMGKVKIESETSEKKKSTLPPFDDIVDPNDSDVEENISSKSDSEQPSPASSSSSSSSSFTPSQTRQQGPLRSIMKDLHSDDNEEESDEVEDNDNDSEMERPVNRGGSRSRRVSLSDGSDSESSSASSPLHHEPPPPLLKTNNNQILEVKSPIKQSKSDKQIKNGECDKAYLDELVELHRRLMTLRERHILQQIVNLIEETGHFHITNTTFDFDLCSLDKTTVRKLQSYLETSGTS
# CASP6 VEID inh – blocks human caspase-6 cleavage activity; AID 686996; hit rate 0.53% among 350,000; purified caspase-6, Z-VEID-R110 cleavage fluorescence; inhibition, % at 12.5 µM;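 active = mean inhibition across replicates at least about 35%, with every replicate also reaching that limit, limit read from the data; inconclusive = only one of the two criteria met; inactive = neither criterion met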;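 also: 0% = median of neutral control wells and 100% = no fluorescence left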
# S100A4 inh HTS – inhibitors of human S100A4 binding to myosin IIA peptide; P26447; S100A4/TAMRA-MyoIIA peptide fluorescence polarization; inhibition, % at 10.7 µM; hit rate 0.14% among 360,000; AID 652163;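 active = mean inhibition of at least 70% across replicates, with every replicate also reaching that level; inconclusive = mean inhibition reaches 70% but some replicates fall short; inactive = mean inhibition below 70%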
# Target sequence (P26447 whole entry, looked up): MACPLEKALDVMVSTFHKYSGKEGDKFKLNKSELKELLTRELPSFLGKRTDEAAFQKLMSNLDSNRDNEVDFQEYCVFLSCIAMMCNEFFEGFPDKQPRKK
#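 Test system: S100A4 monomer protein. Medium: HEPES buffer with Ca2+, pH 7.2. Reagent: fluorescent myosin IIA peptide, 5 nM. Compound dosing: single-point compound testing. Timing: 5 min between mix addition and reading. Benchmarks: DMSO neutral and TFP positive wells.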
# Xi reactivation – activators of X-chromosome reactivation in mouse fibroblasts. XiGFP mouse fibroblasts, % GFP-positive cells imaging, 3 d; cells co-treated with 5-aza-dC sensitizer; scaled so ellipticine positive control = 100%. activation, % at 7.58 µM. hit rate 0.055% among 360,000;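 active = mean normalized replicate activation at least 10% and every replicate at or above 10%; inconclusive = only one of the two criteria met; inactive = mean below 10% and not all replicates reach 10%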;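 also: 0% = median of on-plate neutral control wells and 100% = ellipticine 6 µM median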
#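 Material: SV40-immortalized XiGFP fibroblast cells, line 68-5-11 | Buffer or medium: DMEM containing 5-aza-dC | Dosing: One concentration, pinned | Times: 3 d treatment, 15 min room-temperature fixation | Controls: Ellipticine 6 µM positive control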
# RAD54 branch – blocks human RAD54 Holliday junction branch migration; hit rate 0.14% among 360,000; inhibition, % at 10.4 µM; AID 602329; FAM/BHQ fluorescence;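 active = mean normalized replicate activity at least 40 and at least half of replicates scoring 40 or more; inconclusive = only one of the two criteria met; inactive = mean below 40 and under half of replicates reaching 40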;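 also: 0% = median of neutral control wells and 100% = median of positive control wells; inhibitors cause a drop in the FAM fluorescence signal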
# An asterisk follows results filed as active; i = inactive; ? = inconclusive; / = no result shown; + = active, no number; ! = not confirmed by another sample.
SMILES,RAD52 anneal inh,MLL AF4-AF9 inh,CASP6 VEID inh,S100A4 inh HTS,Xi reactivation,RAD54 branch
Cc1ccccc1-c1ccc([C@H]2[C@@H](CO)N3CCCCN(C(=O)Cc4ccccn4)C[C@@H]23)cc1,-8,-6,-4,15,0,0
O=C(COC(=O)Cc1ccccc1)Nc1cc(S(=O)(=O)N2CCOCC2)ccc1N1CCCC1,-36,2,-3,-4,0,-7
CN1C[C@@H]2N[C@H](C1)C2c1ccc(Br)cc1 (stereo partly drawn),/,/,/,/,0,/
O=C(Cc1cccnc1)N1CCCCN2[C@H](CO)[C@H](c3ccc(/C=C/c4ccccc4)cc3)[C@H]2C1,-23,16,0,-1,0,-3
C=CCN1C(=O)NC(=O)/C(=C/c2c(CCN(C)C(=O)c3ccccc3)cc3c(c2OC)OCO3)C1=O,-31,-2,3,-3,/,5
CC1CCC(C(C)C)C(OC(=O)Cn2c(COc3ccccc3)[n+](C)c3ccccc32)C1 (stereo not drawn),36,25*,24,1,0,29
C[C@H](CO)N1C[C@H](C)[C@@H](CN(C)C(=O)Oc2ccccc2)OCc2ccccc2-c2c(n(C)c3ccccc23)C1=O,/,/,/,/,0,/
O=C(Cc1ccccc1)N1CCCCN2[C@H](CO)[C@@H](c3ccc(C#Cc4ccccc4)cc3)[C@H]2C1,-17,-1,54*,-1,0,3
CC[C@H](C)[C@@H]1NC(=O)CNC(=O)c2csc(n2)[C@H](C(C)(C)O)OC(=O)C(C)(C)[C@H](CCCC(C)(Cl)Cl)OC(=O)c2csc1n2,-4,1,40*,-2,1,-5
C=CCN1C(=O)/C(=C/c2ccc(Br)s2)C(=O)NC1=S,-276,0,53*,-84,0,-48
CC(=O)N1C[C@@H]2N[C@H](C1)C2c1ccccc1 (stereo partly drawn),/,/,/,/,1,/
CNC(=S)N(C)CCc1cc2c(c(OC)c1C=C1C(=O)NC(=O)NC1=O)OCO2,-13,65*,1,-2,0,6
O=C1C(=O)c2ccccc2-c2ccccc21,5,3,54*,3,?,3
O=C1NC(=O)N(Cc2ccc(F)cc2)C(=O)/C1=C\c1ccoc1,i,1,47*,-29,0,-145
COc1ccc(C#Cc2ccc([C@@H]3[C@H](CO)N4CCCCN(C(=O)Cc5cccnc5)C[C@@H]34)cc2)cc1,-1,0,0,-14,0,-5
OCCNc1c2c(nc3ccccc13)CCCC2,/,/,/,/,/,21
O=C(O)[C@H]1[C@H](CO)[C@H]2Cn3c(ccc(-c4ccncc4)c3=O)[C@@H]1N2C(=O)C1CCCCC1,-21,-4,-6,99*,0,-1
CN1C(=O)/C(=C/C=C/c2ccco2)C(=O)NC1=S,i,-2,76*,-12,0,/
O=C(O)[C@H]1[C@H](CO)[C@H]2Cn3c(ccc(-c4ccncc4)c3=O)[C@@H]1N2C(=O)C1CCC1,-29,0,1,13,0,1
c1ccc2c(c1)Sc1ccccc1N2CC1CN2CCC1CC2 (stereo not drawn),34,27*,1,10,0,6
N#Cc1cccc(-c2ccc([C@H]3[C@H]4CN(C(=O)Cc5ccncc5)CCCCN4[C@H]3CO)cc2)c1,-31,-2,3,-17,0,-3
O=C(NCC1=C(c2cccc3ccccc23)C[C@@H]2CC[C@H]1N2Cc1ccco1)c1ccc([N+](=O)[O-])cc1,28,25*,1,0,0,1
CCOC(=O)N1CCC(NC(=O)CCc2nc(C3=CCN(C)CC3)no2)CC1,-5,33*,-2,0,0,-13
O=C1CNC[C@H]2[C@H](c3ccc(Br)cc3)[C@H](CO)N12,6,-5,1,6,0,/
O=C(COC(=O)Cc1ccccc1)Nc1cc(S(=O)(=O)N2CCCCC2)ccc1Cl,-12,2,71*,-9,0,/
SMILES,RAD52 anneal inh,MLL AF4-AF9 inh,CASP6 VEID inh,S100A4 inh HTS,Xi reactivation,RAD54 branch
O=C([C@H]1N[C@H]2c3cccc(=O)n3C[C@H]2[C@@H]1CO)N1CCCCC1,/,/,/,/,0,/
Cc1[nH]c2ccccc2c1CCNCc1cccnc1,-3,18,-27,8,0,-4
CN1CCN(c2cccc3c2C(=O)c2ccccc2C3=O)CC1,26,18,15,2,0,79*
COc1ccc2[nH]c(C)c(CCNCc3cn(C)c4ccccc34)c2c1,34,51*,-8,-3,0,/
CN1C2CN(CC(F)(F)F)CC1C2c1ccc(Br)cc1 (stereo not drawn),/,/,/,/,0,/
Cc1cccc(N=Nc2ccc(N(C)C)cc2)c1,0,27*,2,-4,0,-3
O=C1NC(=O)N(Cc2ccco2)C(=O)/C1=C/C=C/c1ccco1,-158,-6,88*,-3,0,/
O=C(Cc1cccnc1)N1CCCCN2[C@H](CO)[C@@H](c3ccc(/C=C/c4ccccc4)cc3)[C@H]2C1,-25,27*,-1,-1,0,-6
CN(C)c1ccc(/C=C2\C(=O)NC(=O)N(Cc3ccc(F)cc3)C2=O)cc1,-34,/,1,-31,0,-4
CN1/C(=C\C=C2C(=O)NC(=O)NC2=O)C(C)(C)c2ccccc21,-404,-2,-8,45,0,/
CC(C)NC(=O)N1C[C@@H]2C(c3ccc(Br)cc3)[C@H](C1)N2CC1CC1 (stereo partly drawn),/,/,/,/,0,/
CN(C)CC#Cc1ccc([C@@H]2[C@H]3CN(C(=O)Cc4ccccn4)CCCCN3[C@H]2CO)cc1,44,3,2,20,0,-3
COc1ccc(Cc2nccc3cc(OC)c(OC)cc23)cc1OC,14,-6,54*,1,0,-9
COc1ccc(CCNCc2ccc(C)s2)cc1OC,-4,0,6,3,0,/
O=C1NC(=O)N(Cc2ccccc2)C(=O)/C1=C\C=C\c1ccco1,-144,0,60*,-4,0,-7
Cc1ccc(N2C(=O)NC(=O)/C(=C\C=C\c3ccco3)C2=O)cc1C,-85,0,38*,-39,0,-28
CCN1/C(=C/C=C/C2=[N+](CC)c3ccccc3C2(C)C)C(C)(C)c2ccccc21,i,3,-30,+,0,i
Nc1c(C(=O)NCc2ccco2)c2nc3ccccc3nc2n1CCN1CCCCC1,/,/,/,/,/,75*
CN1CC[C@@]2(C)c3cc(O)ccc3N(C)[C@@H]12,69*!,?,17,37,0,3
COc1ccc(-c2ccc([C@H]3[C@H](CO)N4CCCCN(C(=O)Cc5ccccc5)C[C@@H]34)cc2)cc1,-3,4,-2,-1,0,5
Clc1ccccc1CNC1CN2CCC1CC2 (stereo not drawn),/,/,/,/,0,/
